Each structure is given as a SMILES string. Changes are numbered by the printed parent chain. Where “and” joins values, the source holds several entries; their conditions need not be identical. Identical values can stand only once.

Test in all cases: 3′-CMP titration followed by 1H-15N HSQC, NMR line shape analysis
The target of one assay is T1, WT RNase A (Bos taurus, UniProt P61823).
T1 sequence (P61823 27-150): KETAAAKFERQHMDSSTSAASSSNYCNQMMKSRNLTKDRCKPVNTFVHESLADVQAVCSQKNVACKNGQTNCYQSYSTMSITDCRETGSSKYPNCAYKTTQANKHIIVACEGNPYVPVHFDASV
The format is binding, bovine. The settings on record: for koff: global two-state fit of residues, 298 K, pH 6.4. The method, boiled down:
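Each point recorded as a 1H-15N sensitivity-enhanced HSQC at 11.7 T, with spectral widths of 1600 Hz (t1) and 7000 Hz (t2). Kd and koff were taken from NMR line-shape fits of backbone amide shift changes.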

Assay [1] concerns the target T2, RNase AECP (RNase A with loop 1 from ECP) (Bos taurus, UniProt P61823, DEL40-47/INS50PP/S49L/Y51R).
T2 sequence (P61823 with tags, fused parts or gaps DEL40-47/S49L/INS50PP/Y51R): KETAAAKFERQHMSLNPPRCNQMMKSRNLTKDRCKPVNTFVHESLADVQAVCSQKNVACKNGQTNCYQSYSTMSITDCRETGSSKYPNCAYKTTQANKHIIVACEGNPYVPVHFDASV
The format is binding.

In another assay the target is T3, RNase A (H48A) (Bos taurus, UniProt P61823, H74A).
T3 sequence (P61823 27-150 H74A): T1 sequence (P61823 27-150) with H48A
The format is binding.

In the case of `Nc1ccn([C@@H]2O[C@H](CO)[C@@H](OP(=O)(O)O)[C@H]2O)c(=O)n1` [3′-CMP, cytidine-3′-monophosphate], the Kd on WT RNase A amounted to 74 ± 2 µM; in assay [1], 300 ± 16 µM; on RNase A (H48A) it was 895 ± 50 µM. In addition, the koff at WT RNase A (WT RNase A) was 1155 ± 120 s⁻¹; at WT RNase A (pH 6.4, WT RNase A), roughly 1200 s⁻¹; in assay [1] (pH 6.4), 96 ± 9 s⁻¹; on RNase A (H48A) (pH 6.4) it was 142 ± 19 s⁻¹. Moreover, the kon on WT RNase A (WT RNase A, kon determined from koff/Kd) was 1.56 × 10^7 ± 1.67 × 10^6 M^−^1s^−^1; in assay [1] (RNase AECP chimera, kon determined from koff/Kd), 3.20 × 10^5 ± 3.45 × 10^4 M^−^1s^−^1; on RNase A (H48A) (RNase A H48A mutant, kon determined from koff/Kd) it was 1.59 × 10^5 ± 2.30 × 10^4 M^−^1s^−^1. Also, the “decrease in koff relative to WT” value in assay [1] (RNase AECP vs WT RNase A) is 10 fold and ~ 10 fold; at RNase A (H48A) (H48A vs WT RNase A), 10 fold and ~ 10 fold. For the same molecule, the “reduction of binding affinity relative to WT” value is ~ 4 fold in assay [1] (RNase AECP vs WT RNase A) and ~ 12 fold on RNase A (H48A) (H48A vs WT RNase A).

The values above are taken from paper PMC2741010 (Biochemistry, 2009).
